Results taken from ChEMBL document CHEMBL1151772, “Discovery of multitarget inhibitors by combining molecular docking with common pharmacophore matching” (J Med Chem, 2008).

Key:
[1] = target: T1, Leukotriene A-4 hydrolase (Homo sapiens, UniProt P09960); assay: Inhibition of epoxide hydrolase activity of human leukotriene A4 hydrolase assessed as LTB4 level by ELISA
T1 sequence (P09960 whole entry): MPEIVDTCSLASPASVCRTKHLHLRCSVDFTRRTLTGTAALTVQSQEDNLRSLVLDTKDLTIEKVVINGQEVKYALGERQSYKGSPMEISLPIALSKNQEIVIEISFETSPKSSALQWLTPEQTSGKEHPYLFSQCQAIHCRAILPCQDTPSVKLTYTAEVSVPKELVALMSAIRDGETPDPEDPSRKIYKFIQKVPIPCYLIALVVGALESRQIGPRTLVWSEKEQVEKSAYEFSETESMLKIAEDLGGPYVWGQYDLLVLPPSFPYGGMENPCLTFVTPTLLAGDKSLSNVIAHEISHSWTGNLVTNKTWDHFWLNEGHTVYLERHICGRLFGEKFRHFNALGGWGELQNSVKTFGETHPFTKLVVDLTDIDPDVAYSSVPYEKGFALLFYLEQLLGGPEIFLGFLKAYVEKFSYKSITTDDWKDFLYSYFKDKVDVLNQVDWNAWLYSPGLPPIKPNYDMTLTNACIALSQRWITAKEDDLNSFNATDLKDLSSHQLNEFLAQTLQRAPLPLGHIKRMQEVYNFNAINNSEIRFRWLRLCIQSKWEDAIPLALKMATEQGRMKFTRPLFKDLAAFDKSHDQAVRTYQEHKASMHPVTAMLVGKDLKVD
Outline: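 LTA4 prepared by hydrolysing LTA4 methyl ester in cold acetone/NaOH under nitrogen. Enzyme (300 ng) preincubated with compound 15 min at 37 °C in 10 mM sodium phosphate pH 7.4, 4 mg/mL BSA, 5% DMSO. Reaction started with LTA4 (150 nM final), 10 min at 37 °C, stopped by dilution into buffer; LTB4 measured by ELISA. Three separate experiments.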

[2] = target: T1, Leukotriene A-4 hydrolase; assay: Inhibition of aminopeptidase activity of human leukotriene A4 hydrolase assessed as para-nitroanilide release by spectrophotometry
Outline: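 Enzyme (1-20 µg) in 50 mM Tris-HCl pH 8.0 with 100 mM NaCl at 37 °C; inhibitor preincubated 2 min; 5% v/v DMSO final. Started with 0.125 mM Ala-p-nitroanilide; p-NA formation followed at 405 nm for 15 min, quantified against p-NA standard curve. IC50 from initial rates across inhibitor concentrations via V0/V = 1 + [I]/IC50; three separate experiments.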

[3] = target: T2, Phospholipase A2, membrane associated (Homo sapiens, UniProt P14555); assay: Inhibition of human nonpancreatic secretory phospholipase A2
T2 sequence (P14555 whole entry): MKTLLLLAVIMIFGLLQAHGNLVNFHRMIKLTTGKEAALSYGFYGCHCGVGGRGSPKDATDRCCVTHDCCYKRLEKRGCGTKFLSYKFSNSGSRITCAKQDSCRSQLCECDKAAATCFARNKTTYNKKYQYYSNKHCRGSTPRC
Outline: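 Inhibitor preincubated with substrate 10 min at 25 °C. Enzyme added to start; ex 377/em 470 nm read kinetically for 20 min. IC50 from initial rates via V0/V = 1 + [I]/IC50; three separate experiments.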

Compound	IC50 [1] [µM]	IC50 [2] [µM]	IC50 [3] [µM]
O=C(C[n+]1ccc(Cc2ccc([N+](=O)[O-])cc2)cc1)c1ccccc1	386	23.4	43.7
NCCc1c[nH]c2c(OCc3ccccc3)cccc12	217	12.5	52.5
NCCOc1ccc(Oc2ccccc2)cc1			7.3
NC(Cc1c[nH]c2ccc(OCc3ccccc3)cc12)C(=O)O (stereo not given)	231	17.3	42.1
